# Test results: the M2OR odorant receptor database
# What was measured:
# Conditions in all cases: stereoisomer not certain
# [1] = target: T1, UniProt Q8VG27
# T1 sequence (whole entry): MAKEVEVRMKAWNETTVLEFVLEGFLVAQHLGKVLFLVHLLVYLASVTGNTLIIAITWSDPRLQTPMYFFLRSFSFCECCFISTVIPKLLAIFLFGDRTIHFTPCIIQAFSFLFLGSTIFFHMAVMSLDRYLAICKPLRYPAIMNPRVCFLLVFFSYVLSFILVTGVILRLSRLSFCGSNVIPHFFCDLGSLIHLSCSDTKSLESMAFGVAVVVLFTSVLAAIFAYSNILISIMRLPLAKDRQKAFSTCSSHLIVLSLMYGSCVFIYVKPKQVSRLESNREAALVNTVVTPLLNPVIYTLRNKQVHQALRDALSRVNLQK
# Method in brief: (§1)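 Transient luciferase assays in mammalian cell lines were common, though methods varied by source. The values come from published papers and their supplementary material, with extra details from the original authors when needed. Responsive refers to a measured signal the original authors judged statistically different from baseline, and non-responsive (inactive) to the remainder.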
# [2] = target: T2, UniProt Q8VG49
# T2 sequence (whole entry): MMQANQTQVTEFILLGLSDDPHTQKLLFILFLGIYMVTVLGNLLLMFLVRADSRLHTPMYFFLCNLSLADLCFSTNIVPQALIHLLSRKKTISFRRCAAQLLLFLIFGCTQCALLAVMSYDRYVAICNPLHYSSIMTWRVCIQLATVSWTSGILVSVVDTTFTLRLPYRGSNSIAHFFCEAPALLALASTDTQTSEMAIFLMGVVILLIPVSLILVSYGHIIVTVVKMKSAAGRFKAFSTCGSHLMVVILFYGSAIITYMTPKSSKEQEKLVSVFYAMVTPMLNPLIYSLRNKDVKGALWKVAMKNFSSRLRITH
# Method in brief: as §1
# [3] = target: T3, UniProt Q8VG53
# T3 sequence (whole entry): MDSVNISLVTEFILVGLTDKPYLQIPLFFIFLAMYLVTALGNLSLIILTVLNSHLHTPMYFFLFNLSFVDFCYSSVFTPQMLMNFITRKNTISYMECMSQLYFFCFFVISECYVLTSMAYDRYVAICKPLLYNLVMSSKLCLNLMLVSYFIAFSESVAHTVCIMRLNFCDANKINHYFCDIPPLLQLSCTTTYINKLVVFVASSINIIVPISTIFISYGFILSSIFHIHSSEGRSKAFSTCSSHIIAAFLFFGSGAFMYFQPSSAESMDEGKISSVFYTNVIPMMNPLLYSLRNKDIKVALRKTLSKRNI
# Method in brief: as §1
# [4] = target: T4, UniProt Q8VG64
# T4 sequence (whole entry): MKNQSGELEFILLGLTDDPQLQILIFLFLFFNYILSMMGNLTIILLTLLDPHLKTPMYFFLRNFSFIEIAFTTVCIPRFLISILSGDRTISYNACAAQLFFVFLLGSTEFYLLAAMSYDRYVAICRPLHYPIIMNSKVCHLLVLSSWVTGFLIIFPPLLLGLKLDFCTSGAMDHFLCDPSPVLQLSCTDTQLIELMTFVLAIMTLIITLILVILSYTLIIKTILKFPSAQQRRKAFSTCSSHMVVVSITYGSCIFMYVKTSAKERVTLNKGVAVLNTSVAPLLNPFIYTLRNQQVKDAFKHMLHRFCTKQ
# Method in brief: as §1
# [5] = target: T5, UniProt Q8VG77
# T5 sequence (whole entry): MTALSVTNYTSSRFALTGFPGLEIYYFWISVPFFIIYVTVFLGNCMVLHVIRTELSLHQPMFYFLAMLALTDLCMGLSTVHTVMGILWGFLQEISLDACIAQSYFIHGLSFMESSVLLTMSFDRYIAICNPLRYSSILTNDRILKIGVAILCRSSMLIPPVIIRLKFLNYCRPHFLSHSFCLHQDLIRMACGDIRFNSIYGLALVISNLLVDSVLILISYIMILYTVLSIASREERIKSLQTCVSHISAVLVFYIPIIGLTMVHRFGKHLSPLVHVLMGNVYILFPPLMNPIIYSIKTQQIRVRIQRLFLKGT
# Method in brief: as §1
# [6] = target: T6, UniProt Q8VG96
# T6 sequence (whole entry): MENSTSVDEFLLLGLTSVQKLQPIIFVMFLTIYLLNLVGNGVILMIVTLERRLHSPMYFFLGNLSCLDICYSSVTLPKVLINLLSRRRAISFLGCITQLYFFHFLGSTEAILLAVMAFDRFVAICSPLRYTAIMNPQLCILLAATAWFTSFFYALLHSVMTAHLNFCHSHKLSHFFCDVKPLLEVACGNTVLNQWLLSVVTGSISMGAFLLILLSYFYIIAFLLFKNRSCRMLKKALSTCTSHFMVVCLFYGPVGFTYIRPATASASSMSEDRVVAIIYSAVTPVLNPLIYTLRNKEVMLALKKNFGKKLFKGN
# Method in brief: as §1
# [7] = target: T7, UniProt Q8VGB9
# T7 sequence (whole entry): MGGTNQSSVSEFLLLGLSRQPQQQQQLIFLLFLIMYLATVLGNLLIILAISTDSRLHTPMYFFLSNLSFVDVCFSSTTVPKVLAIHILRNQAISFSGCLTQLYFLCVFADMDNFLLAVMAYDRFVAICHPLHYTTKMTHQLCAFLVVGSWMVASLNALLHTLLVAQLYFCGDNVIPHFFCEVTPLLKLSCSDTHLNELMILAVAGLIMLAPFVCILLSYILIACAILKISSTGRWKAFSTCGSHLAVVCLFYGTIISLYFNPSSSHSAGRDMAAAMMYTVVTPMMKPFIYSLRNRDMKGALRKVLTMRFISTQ
# Method in brief: as §1
# [8] = target: T8, UniProt Q8VGC6
# T8 sequence (whole entry): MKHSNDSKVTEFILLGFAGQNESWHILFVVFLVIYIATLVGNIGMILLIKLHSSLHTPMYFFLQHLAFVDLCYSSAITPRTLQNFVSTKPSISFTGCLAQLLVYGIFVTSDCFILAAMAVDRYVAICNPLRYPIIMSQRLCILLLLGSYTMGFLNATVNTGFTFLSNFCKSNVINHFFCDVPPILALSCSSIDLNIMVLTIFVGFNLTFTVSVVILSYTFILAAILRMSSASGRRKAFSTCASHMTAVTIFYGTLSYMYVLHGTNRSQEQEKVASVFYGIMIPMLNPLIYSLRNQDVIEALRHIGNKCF
# Method in brief: as §1
# [9] = target: T9, UniProt Q8VGD7
# T9 sequence (whole entry): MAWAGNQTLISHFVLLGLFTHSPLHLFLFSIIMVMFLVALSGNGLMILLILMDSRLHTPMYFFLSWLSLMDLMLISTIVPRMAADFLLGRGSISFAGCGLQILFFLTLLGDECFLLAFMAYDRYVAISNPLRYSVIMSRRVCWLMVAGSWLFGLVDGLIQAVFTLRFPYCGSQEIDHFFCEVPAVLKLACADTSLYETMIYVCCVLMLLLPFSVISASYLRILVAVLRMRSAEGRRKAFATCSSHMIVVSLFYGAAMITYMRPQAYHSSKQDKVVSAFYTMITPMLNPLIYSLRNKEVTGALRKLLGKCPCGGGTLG
# Method in brief: as §1
# [10] = target: T10, UniProt Q8VGH1
# T10 sequence (whole entry): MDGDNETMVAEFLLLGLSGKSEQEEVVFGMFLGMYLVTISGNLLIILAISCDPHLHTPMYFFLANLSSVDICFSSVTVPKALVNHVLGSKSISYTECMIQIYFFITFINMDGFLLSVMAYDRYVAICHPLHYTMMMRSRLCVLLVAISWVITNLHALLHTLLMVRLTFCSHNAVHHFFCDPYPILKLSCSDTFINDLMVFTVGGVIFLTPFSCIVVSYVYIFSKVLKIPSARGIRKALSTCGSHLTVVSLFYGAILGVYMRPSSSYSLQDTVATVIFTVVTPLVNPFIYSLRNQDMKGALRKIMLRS
# Method in brief: as §1
# [11] = target: T11, UniProt Q8VGJ1
# T11 sequence (whole entry): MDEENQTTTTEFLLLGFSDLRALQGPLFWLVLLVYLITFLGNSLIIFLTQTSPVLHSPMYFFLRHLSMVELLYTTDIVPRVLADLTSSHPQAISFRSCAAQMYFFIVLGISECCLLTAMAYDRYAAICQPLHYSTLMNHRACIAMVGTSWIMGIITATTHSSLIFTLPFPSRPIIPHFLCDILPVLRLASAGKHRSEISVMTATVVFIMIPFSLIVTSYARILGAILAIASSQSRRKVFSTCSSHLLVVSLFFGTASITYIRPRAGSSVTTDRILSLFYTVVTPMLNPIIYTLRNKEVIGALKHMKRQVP
# Method in brief: as §1
# [12] = target: T12, UniProt Q8VGJ3
# T12 sequence (whole entry): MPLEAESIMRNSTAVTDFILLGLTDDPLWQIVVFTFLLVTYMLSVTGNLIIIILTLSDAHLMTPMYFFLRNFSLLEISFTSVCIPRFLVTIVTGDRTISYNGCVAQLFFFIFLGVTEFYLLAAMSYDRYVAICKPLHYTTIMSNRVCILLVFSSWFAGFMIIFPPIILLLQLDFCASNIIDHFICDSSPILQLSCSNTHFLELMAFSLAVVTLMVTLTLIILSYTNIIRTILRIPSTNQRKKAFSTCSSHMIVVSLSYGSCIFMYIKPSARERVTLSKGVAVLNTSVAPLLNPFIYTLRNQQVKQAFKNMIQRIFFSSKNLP
# Method in brief: as §1
# [13] = target: T13, UniProt Q8VGJ5
# T13 sequence (whole entry): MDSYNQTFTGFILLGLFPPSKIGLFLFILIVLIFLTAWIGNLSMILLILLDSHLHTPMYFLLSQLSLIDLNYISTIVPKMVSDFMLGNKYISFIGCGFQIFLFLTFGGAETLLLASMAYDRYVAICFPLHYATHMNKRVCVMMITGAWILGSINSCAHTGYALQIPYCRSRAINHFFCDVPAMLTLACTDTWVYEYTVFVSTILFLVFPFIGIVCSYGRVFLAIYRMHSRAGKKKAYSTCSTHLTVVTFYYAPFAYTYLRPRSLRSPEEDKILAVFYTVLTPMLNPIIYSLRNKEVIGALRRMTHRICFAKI
# Method in brief: as §1
# [14] = target: T14, UniProt Q8VGL0
# T14 sequence (whole entry): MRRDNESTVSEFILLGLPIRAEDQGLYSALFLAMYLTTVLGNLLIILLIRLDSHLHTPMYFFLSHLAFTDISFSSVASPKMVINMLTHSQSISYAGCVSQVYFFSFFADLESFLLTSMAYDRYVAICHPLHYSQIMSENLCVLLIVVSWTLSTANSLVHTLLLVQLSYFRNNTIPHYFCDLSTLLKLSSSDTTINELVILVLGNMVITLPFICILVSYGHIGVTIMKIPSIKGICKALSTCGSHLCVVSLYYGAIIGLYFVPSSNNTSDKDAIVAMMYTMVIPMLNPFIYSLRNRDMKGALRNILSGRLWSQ
# Method in brief: as §1
# [15] = target: T15, UniProt Q8VGL7
# T15 sequence (whole entry): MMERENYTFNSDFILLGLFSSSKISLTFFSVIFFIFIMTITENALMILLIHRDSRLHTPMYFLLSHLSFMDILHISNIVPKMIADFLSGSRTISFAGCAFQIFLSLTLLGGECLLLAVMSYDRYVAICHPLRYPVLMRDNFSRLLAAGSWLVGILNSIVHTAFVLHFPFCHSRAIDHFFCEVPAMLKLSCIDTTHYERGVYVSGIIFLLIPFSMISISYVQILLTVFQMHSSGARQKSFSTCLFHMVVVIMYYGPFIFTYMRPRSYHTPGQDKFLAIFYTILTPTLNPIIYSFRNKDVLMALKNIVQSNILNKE
# Method in brief: as §1
# 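Note: active if original authors judged signal statistically different from baseline.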
Compound,odorant receptor agonist call [1],odorant receptor agonist call [2],odorant receptor agonist call [3],odorant receptor agonist call [4],odorant receptor agonist call [5],odorant receptor agonist call [6],odorant receptor agonist call [7],odorant receptor agonist call [8],odorant receptor agonist call [9],odorant receptor agonist call [10],odorant receptor agonist call [11],odorant receptor agonist call [12],odorant receptor agonist call [13],odorant receptor agonist call [14],odorant receptor agonist call [15]
CCOC(=O)C(C)C,inactive,inactive,inactive,inactive,inactive,inactive,inactive,inactive,inactive,inactive,inactive,inactive,active,inactive,active
COC(OC)c1ccccc1,inactive,–,inactive,inactive,–,–,inactive,inactive,–,–,–,inactive,–,inactive,–
CCCCCOC(=O)CCC,inactive,–,inactive,inactive,–,–,inactive,inactive,–,–,–,inactive,–,inactive,–
